Laboratory results reported in PMC6127800 (Molecular Pharmaceutics, 2018).
Where two headings read alike, the source gives them in different places.

Legend:
hPD-L1 and CHO tumors = test: Ex vivo biodistribution of [68Ga]WL12 in hPD-L1 and CHO tumor model; parameters: species or system mice; conditions: 120 min
Summary of the method: (§1)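 Female NSG mice, 6–8 weeks old, carried s.c. CHO cells stably expressing human PD-L1 and parental CHO cells (10 × 10^6, opposite upper flanks), used at 200−500 mm3. Radiotracer was given i.v. at 25 μCi, with tissues taken at 15, 60 and 120 min (n = 3). Blocking (n = 2) used 50 μg unlabeled peptide s.c. 60 min pre-tracer. %ID/g was decay-corrected against triplicate 68Ga standards; tumor-to-blood and tumor-to-muscle ratios were derived.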

[1] = as above; parameters: species or system mice; conditions: female, NSG, mouse, iv, 25 uCi, total radioactivity
Summary of the method: as §1

[2] = format: in vivo, mice; conditions: female, NSG, mouse, iv, 25 uCi, total radioactivity
[3] = tested on: MDAMB231 and SUM149 tumors; format: in vivo, mice; conditions: 60 min; 50 μg WL12 s.c. 60 min before tracer, n = 2

Question: Which hPD-L1/CHO tumor ratio (hPD-L1 and CHO tumors) does the source give for CCCC[C@H]1C(=O)N(C)[C@@H](CCCC)C(=O)N[C@@H](CCCNC(=O)CCC(C(=O)O)N2CCN(CC(=O)O)CCN(CC(=O)O)CCN(CC(=O)O)CC2)C(=O)N[C@H](C(=O)NCC(N)=O)CSCC(=O)N[C@@H](Cc2ccc(O)cc2)C(=O)N(C)[C@@H](C)C(=O)N[C@@H](CC(N)=O)C(=O)N2CCC[C@H]2C(=O)N[C@@H](Cc2c[nH]cn2)C(=O)N[C@@H](CC(C)C)C(=O)N2C[C@H](O)C[C@H]2C(=O)N[C@@H](Cc2c[nH]c3ccccc23)C(=O)N[C@@H](CO)C(=O)N[C@@H](Cc2cn(C)c3ccccc23)C(=O)N1C (stereo partly shown) [[^68Ga]WL12, metal not drawn] here?
Answer: Its hPD-L1/CHO tumor ratio is 19.7 ± 2.7.

Question: And the tissue uptake at 1 h ([1]; CHO tumor)?
Answer: The tissue uptake at 1 h was 1.33 ± 0.21 %ID/g.

Question: What about the tissue uptake at 1 h ([1]; blood) of the same compound?
Answer: Its tissue uptake at 1 h is 3.3 ± 0.4 %ID/g.

Question: What about the tissue uptake at 2 h ([1]; blood) of the same compound?
Answer: Its tissue uptake at 2 h is 0.6 ± 0.01 %ID/g.

Question: What about the tissue to tissue ratio at 2 h ([1]; hPD-L1 tumor / blood) of the same compound?
Answer: The tissue to tissue ratio at 2 h was 16 ± 3.4.

Question: What about the tissue to tissue ratio at 1 h ([1]; hPD-L1 tumor / muscle) of the same compound?
Answer: Its tissue to tissue ratio at 1 h is 59.8 ± 16.5.

Question: And the tissue to tissue ratio at 2 h ([1]; hPD-L1 tumor / muscle)?
Answer: Its tissue to tissue ratio at 2 h is 100 ± 61.2.

Question: What about the tissue uptake at 0.25 h ([1]; hPD-L1 tumor) of the same compound?
Answer: Its tissue uptake at 0.25 h is 19.4 ± 3.3 %ID/g.

Question: And the tissue uptake at 1 h ([1]; hPD-L1 tumor)?
Answer: The tissue uptake at 1 h was 11.6 ± 3.18 %ID/g.

Question: And the tissue uptake at 2 h ([1]; hPD-L1 tumor)?
Answer: The tissue uptake at 2 h was 9.89 ± 1.72 %ID/g.

Question: What about the tissue uptake at 1 h ([1]; kidney) of the same compound?
Answer: The tissue uptake at 1 h was 64.7 ± 12.1 %ID/g.

Question: What about the tissue uptake at 2 h ([1]; kidney) of the same compound?
Answer: The tissue uptake at 2 h was 27.7 ± 4.09 %ID/g.

Question: And the tissue uptake at 1 h ([1]; liver)?
Answer: The tissue uptake at 1 h was 15.1 ± 7.6 %ID/g.

Question: And the tissue uptake at 2 h ([1]; liver)?
Answer: The tissue uptake at 2 h was 2.7 ± 0.2 %ID/g.

Question: And the tissue uptake at 1 h ([2]; MDAMB231 tumor)?
Answer: Its tissue uptake at 1 h is 4.97 ± 0.8 %ID/g.

Question: What about the tissue uptake at 1 h ([2]; SUM149 tumor) of the same compound?
Answer: Its tissue uptake at 1 h is 1.9 ± 0.1 %ID/g.

Question: What about the tissue uptake at 1 h ([2]; kidney) of the same compound?
Answer: Its tissue uptake at 1 h is 65.6 ± 3.6 %ID/g.

Question: And the tissue uptake at 1 h ([2]; liver)?
Answer: The tissue uptake at 1 h was 11.4 ± 0.7 %ID/g.

Question: What about the “reduction in MDAMB231 tumor uptake with blocking dose of WL12” value [3] of the same compound?
Answer: The value was > 50%.
